Results published in publication PMC10405366 (Molecular pharmaceutics, 2023).

Experiments:
[1] = system: female athymic nude (nu/nu) mice; assay: Tolerability study: hematology; assay type: in vivo, mouse
How it was run: (§1)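 Athymic nude mice (n = 5 per group) received test compound or the Tween80:Captex200:saline vehicle IP every 2 days for 14 days. About 2–4 h after the last dose, mice were killed with CO2 and blood was drawn by cardiac puncture. Complete blood counts and serum chemistry were run by a pathology core. Values are given as means ± SD, n = 3–5.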

[2] = system: female athymic nude (nu/nu) mice; assay: Tolerability study: serum chemistry; assay type: in vivo, mouse
How it was run: as §1

[3] = system: MDA-MB-435; assay: Cell viability assay; assay type: cell-based, human; conditions: MDA-MB-435
How it was run: (§2)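 RPMI1640 (OVCAR3, OVCAR4, MDA-MB-435) or DMEM (OVCAR8, MDA-MB-231) was used, with 10% FBS and penicillin/streptomycin. Cells were STR-validated and kept below 20 passages. Cells were plated at 5000 per well overnight, then given test compound at final 0.95–250 nM (nine levels, 0.5% DMSO) for 72 h at 37 °C. Viability was read by CellTiter-Blue absorbance, and IC50 was taken relative to DMSO. Paclitaxel (0.39–100 nM) was the control, with three biological replicates.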

[4] = system: MDA-MB-231; assay: Cell viability assay; assay type: cell-based, human; conditions: MDA-MB-231
How it was run: as §2

[5] = system: OVCAR8; assay: 2D foci assay; assay type: cell-based, human; conditions: OVCAR8, 50 nM for 8 h, two weeks colony formation, relative to vehicle
How it was run: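 Cells were seeded at 200 per 60 mm dish and left to attach overnight. They were then exposed for 8 h to test compound (50 nM), DMSO vehicle or paclitaxel (10 nM). Medium was replaced and cells grew drug-free for about two weeks (15 days). Colonies were fixed in 4% paraformaldehyde, stained with 0.05% crystal violet, imaged and counted. There were three biological replicates, compared with vehicle by Dunnett's test.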

[6] = 0.114 mg/kg IP every 2 days, 14 days
[7] = 0.285 mg/kg IP every 2 days, 14 days
[8] = 1.14 mg/kg IP every 2 days, removed at 8 days
[9] = 0.570 mg/kg IP every 2 days, removed day 13

Q: What does the source list for `CN1C(=O)[C@]23SS[C@@]1(C)C(=O)N2[C@H]1Nc2ccccc2[C@@]1([C@@]12c4ccccc4N[C@@H]1N1C(=O)[C@]4(C)SS[C@]1(C(=O)N4C)[C@H]2OC(=O)CCC(=O)O)[C@@H]3O` [verticillin A succinate]?
A: MCH [1, 6]: 14.6 ± 0.2 pg; MCHC [1, 6]: 32.8 ± 0.6 g/dL; MCV [1, 6]: 44.4 ± 1.2 fL; MPV [1, 6]: 7.9 ± 0.2 fL; PCT [1, 6]: 0.754 ± 0.093%; PDW [1, 6]: 47.5 ± 2.5%; RBC [1, 6]: 8.95 ± 0.15 M/μL; RDW [1, 6]: 13.9 ± 0.4%; Reticulocyte # [1, 6]: 11.3 ± 12.9 K/μL; WBC # [1, 6]: 6.52 ± 1.73 K/μL; basophil # [1, 6]: 0.01 ± 0.01 K/μL; eosinophil # [1, 6]: 0.01 ± 0.01 K/μL; hematocrit [1, 6]: 39.7 ± 1.4%; hemoglobin [1, 6]: 13.0 ± 0.2 g/dL; lymphocyte # [1, 6]: 3.81 ± 1.09 K/μL; monocyte # [1, 6]: 0.36 ± 0.10 K/μL; neutrophil # [1, 6]: 2.33 ± 0.63 K/μL; nucleated RBCs # [1, 6]: 0 ± 0 K/μL; platelet # [1, 6]: 954 ± 118 K/μL; reticulocyte [1, 6]: 0.13 ± 0.14%; MCH [1, 7]: 14.7 ± 0.2 pg; MCHC [1, 7]: 32.9 ± 0.8 g/dL; MCV [1, 7]: 44.7 ± 0.9 fL; MPV [1, 7]: 7.7 ± 0.07 fL; PCT [1, 7]: 0.722 ± 0.072%; PDW [1, 7]: 48.2 ± 2.2%; RBC [1, 7]: 9.15 ± 0.22 M/μL; RDW [1, 7]: 14.1 ± 0.6%; Reticulocyte # [1, 7]: 6.3 ± 13.7 K/μL; WBC # [1, 7]: 5.99 ± 1.11 K/μL; basophil # [1, 7]: 0.01 ± 0.01 K/μL; eosinophil # [1, 7]: 0.02 ± 0.02 K/μL; hematocrit [1, 7]: 40.9 ± 1.2%; hemoglobin [1, 7]: 13.5 ± 1.8 g/dL; lymphocyte # [1, 7]: 3.12 ± 1.25 K/μL; monocyte # [1, 7]: 0.20 ± 0.08 K/μL; neutrophil # [1, 7]: 2.64 ± 0.54 K/μL; nucleated RBCs # [1, 7]: 0 ± 0 K/μL; platelet # [1, 7]: 938 ± 98 K/μL; reticulocyte [1, 7]: 0.07 ± 0.15%; MCH [1, 8]: 15.3 ± 0.4 pg; MCHC [1, 8]: 32.5 ± 1.1 g/dL; MCV [1, 8]: 47.2 ± 1.6 fL; MPV [1, 8]: 7.4 ± 0.1 fL; PCT [1, 8]: 0.701 ± 0.202%; PDW [1, 8]: 51.5 ± 1.4%; RBC [1, 8]: 9.49 ± 0.49 M/μL; RDW [1, 8]: 15.1 ± 0.2%; Reticulocyte # [1, 8]: 0 ± 0 K/μL; WBC # [1, 8]: 6.80 ± 1.14 K/μL; basophil # [1, 8]: 0.07 ± 0.10 K/μL; eosinophil # [1, 8]: 0.10 ± 0.16 K/μL; hematocrit [1, 8]: 44.7 ± 2.7%; hemoglobin [1, 8]: 14.5 ± 0.42 g/dL; lymphocyte # [1, 8]: 2.19 ± 0.61 K/μL; monocyte # [1, 8]: 0.18 ± 0.04 K/μL; neutrophil # [1, 8]: 4.26 ± 0.56 K/μL; nucleated RBCs # [1, 8]: 0 ± 0 K/μL; platelet # [1, 8]: 947 ± 271 K/μL; reticulocyte [1, 8]: 0 ± 0%; ALP [2, 6]: 139 ± 9 U/L; ALT [2, 6]: 39 ± 6 U/L; AST [2, 6]: 88 ± 10 U/L; BUN [2, 6]: 20 ± 1 mg/dL; GGT [2, 6]: 8 ± 0 U/L; albumin [2, 6]: 3.7 ± 0.2 g/dL; amylase [2, 6]: 1039 ± 215 U/L; calcium [2, 6]: 11.8 ± 0.3 mg/dL; cholesterol [2, 6]: 141 ± 12 mg/dL; creatine kinase [2, 6]: 160 ± 37 U/L; creatinine [2, 6]: 0.43 ± 0.02 mg/dL; globulin [2, 6]: 2.1 ± 0.2 g/dL; glucose [2, 6]: 225 ± 28 mg/dL; lipase [2, 6]: 55 ± 44 U/L; phosphorous [2, 6]: 11.7 ± 0.8 mg/dL; total bilirubin [2, 6]: 0.3 ± 0.1 mg/dL; total protein [2, 6]: 5.8 ± 0.3 g/dL; triglyceride [2, 6]: 247 ± 70 mg/dL; ALP [2, 7]: 133 ± 19 U/L; ALT [2, 7]: 47 ± 13 U/L; AST [2, 7]: 125 ± 18 U/L; BUN [2, 7]: 15 ± 1 mg/dL; GGT [2, 7]: 0 ± 1 U/L; albumin [2, 7]: 3.4 ± 0.2 g/dL; amylase [2, 7]: 1208 ± 75 U/L; calcium [2, 7]: 11.2 ± 0.7 mg/dL; cholesterol [2, 7]: 146 ± 13 mg/dL; creatine kinase [2, 7]: 214 ± 28 U/L; creatinine [2, 7]: 0.42 ± 0.8 mg/dL; globulin [2, 7]: 2.0 ± 0.2 g/dL; glucose [2, 7]: 235 ± 10 mg/dL; lipase [2, 7]: 74 ± 5 U/L; phosphorous [2, 7]: 11.9 ± 0.8 mg/dL; total bilirubin [2, 7]: 0.3 ± 0.0 mg/dL; total protein [2, 7]: 5.4 ± 0.3 g/dL; triglyceride [2, 7]: 262 ± 68 mg/dL; ALP [2, 9]: 89 ± 13 U/L; ALT [2, 9]: 48 ± 25 U/L; AST [2, 9]: 254 ± 138 U/L; BUN [2, 9]: 24 ± 8 mg/dL; GGT [2, 9]: 4 ± 3 U/L; albumin [2, 9]: 2.6 ± 0.9 g/dL; amylase [2, 9]: 1203 ± 240 U/L; calcium [2, 9]: 11.5 ± 0.9 mg/dL; cholesterol [2, 9]: 115 ± 23 mg/dL; creatine kinase [2, 9]: 1916 ± 1915 U/L; creatinine [2, 9]: 0.29 ± 0.05 mg/dL; globulin [2, 9]: 2.6 ± 1.1 g/dL; glucose [2, 9]: 172 ± 49 mg/dL; phosphorous [2, 9]: 15.5 ± 1.4 mg/dL; total bilirubin [2, 9]: 0.4 ± 0.1 mg/dL; total protein [2, 9]: 5.2 ± 0.4 g/dL; triglyceride [2, 9]: 128 ± 38 mg/dL; ALP [2, 8]: 74 ± 12 U/L; ALT [2, 8]: 121 ± 145 U/L; AST [2, 8]: 420 ± 438 U/L; BUN [2, 8]: 24 ± 4 mg/dL; GGT [2, 8]: 6 ± 4 U/L; albumin [2, 8]: 2.4 ± 0.8 g/dL; amylase [2, 8]: 1221 ± 520 U/L; calcium [2, 8]: 7.2 ± 5.3 mg/dL; cholesterol [2, 8]: 111 ± 10 mg/dL; creatine kinase [2, 8]: 582 ± 384 U/L; creatinine [2, 8]: 0.26 ± 0.05 mg/dL; globulin [2, 8]: 2.5 ± 0.8 g/dL; glucose [2, 8]: 141 ± 62 mg/dL; lipase [2, 8]: 84 ± 64 U/L; phosphorous [2, 8]: 12.2 ± 1.0 mg/dL; total bilirubin [2, 8]: 0.5 ± 0.3 mg/dL; total protein [2, 8]: 4.9 ± 0.4 g/dL; triglyceride [2, 8]: 266 ± 160 mg/dL; cytotoxic activity [3]: pronounced cytotoxic activities; cytotoxic activity [4]: pronounced cytotoxic activities; foci formation [5]: completely abrogated foci formation
